Test results from ChEMBL document CHEMBL1128220, “Syntheses and antimalarial activities of N-substituted 11-azaartemisinins” (J Med Chem, 1995).

What was measured:
Mus musculus [1] = assay: In vivo study of compound in mice was determined by no. of dead mice after 19 days post infection at the dose of 8 mg/kg/day; assay type: ADME, organism-based; conditions: 456 h
Procedure, shortened: (§1)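 Mice infected with Plasmodium berghei were dosed in mg/kg/day, from 0 for untreated controls up to 256. Deaths were logged by the day postinfection on which they occurred. Surviving mice were counted 60 days after infection. Treated groups held 5 or 7 mice.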

Mus musculus [2] = assay: Number of mice alive 60 days after infection at the dose of 8 mg/kg/day among the 5 mice tested; assay type: functional; procedure, shortened: as §1
Mus musculus [3] = assay: In vivo study of compound in mice was determined by no. of dead mice after 26 days post infection at the dose of 8 mg/kg/day; assay type: ADME, organism-based; conditions: 624 h; procedure, shortened: as §1
Mus musculus [4] = assay: In vivo study of compound in mice was determined by no. of dead mice after 16 days post infection at the dose of 8 mg/kg/day; assay type: ADME, organism-based; conditions: 384 h; procedure, shortened: as §1
Mus musculus [5] = assay: Number of mice alive 60 days after infection at the dose of 128 mg/kg/day among the 5 mice tested; assay type: functional; procedure, shortened: as §1
Plasmodium falciparum = assay: In vitro antimalarial activity for chloroquine-resistant Plasmodium falciparum FCR3 relative to artemisinin; assay type: functional
Mus musculus [6] = assay: In vivo study of Plasmodium berghei in mice (Mus musculus) was determined by number of dead mice (Mus musculus) after 20 days post infection at the dose of 8 mg/kg/day; assay type: ADME, organism-based; conditions: 480 h; procedure, shortened: as §1
Mus musculus [7] = assay: In vivo study of compound in mice was determined by no. of dead mice after 15 days post infection at the dose of 8 mg/kg/day; assay type: ADME, organism-based; conditions: 360 h; procedure, shortened: as §1
Mus musculus [8] = assay: Number of mice alive 60 days after infection at the dose of 32 mg/kg/day among the 5 mice tested; assay type: functional; procedure, shortened: as §1
Mus musculus [9] = assay: In vivo study of compound in mice was determined by no. of dead mice after 8 days post infection at the dose of 4 mg/kg/day; assay type: ADME, organism-based; conditions: 192 h; procedure, shortened: as §1
Mus musculus [10] = assay: In vivo study of compound in mice was determined by no. of dead mice after 9 days post infection at the dose of 4 mg/kg/day; assay type: ADME, organism-based; conditions: 216 h; procedure, shortened: as §1
Mus musculus [11] = assay: In vivo study of compound in mice was determined by no. of dead mice after 18 days post infection at the dose of 4 mg/kg/day; assay type: ADME, organism-based; conditions: 432 h; procedure, shortened: as §1
Mus musculus [12] = assay: In vivo study of compound in mice was determined by no. of dead mice after 18 days post infection at the dose of 16 mg/kg/day; assay type: ADME, organism-based; conditions: 432 h; procedure, shortened: as §1
Mus musculus [13] = assay: In vivo study of compound in mice was determined by no. of dead mice after 11 days post infection at the dose of 4 mg/kg/day; assay type: ADME, organism-based; conditions: 264 h; procedure, shortened: as §1
Mus musculus [14] = assay: Number of mice alive 60 days after infection at the dose of 256 mg/kg/day among the 7 mice tested; assay type: functional; procedure, shortened: as §1
Mus musculus [15] = assay: Number of mice alive 60 days after infection at the dose of 64 mg/kg/day among the 7 mice tested; assay type: functional; procedure, shortened: as §1
Mus musculus [16] = assay: In vivo study of compound in mice was determined by no. of dead mice after 16 days post infection at the dose of 4 mg/kg/day; assay type: ADME, organism-based; conditions: 384 h; procedure, shortened: as §1
Mus musculus [17] = assay: Number of mice alive 60 days after infection at the dose of 16 mg/kg/day among the 7 mice tested; assay type: functional; procedure, shortened: as §1
Mus musculus [18] = assay: Number of mice alive 60 days after infection at the dose of 4 mg/kg/day among the 7 mice tested; assay type: functional; procedure, shortened: as §1
Mus musculus [19] = assay: In vivo study of compound in mice was determined by no. of dead mice after 12 days post infection at the dose of 4 mg/kg/day; assay type: ADME, organism-based; conditions: 288 h; procedure, shortened: as §1
Mus musculus [20] = assay: Number of mice alive 60 days after infection at the dose of 32 mg/kg/day among the 7 mice tested; assay type: functional; procedure, shortened: as §1
Mus musculus [21] = assay: Number of mice alive 60 days after infection at the dose of 0 mg/kg/day among the 7 mice tested; assay type: functional; procedure, shortened: as §1
Mus musculus [22] = assay: Number of mice alive 60 days after infection at the dose of 8 mg/kg/day among the 7 mice tested; assay type: functional; procedure, shortened: as §1
Mus musculus [23] = assay: In vivo study of Plasmodium berghei in mice (Mus musculus) was determined by number of dead mice (Mus musculus) after 14 days post infection at the dose of 8 mg/kg/day; assay type: ADME, organism-based; conditions: 336 h; procedure, shortened: as §1
Mus musculus [24] = assay: In vivo study of Plasmodium berghei in mice (Mus musculus) was determined by number of dead mice (Mus musculus) after 27 days post infection at the dose of 32 mg/kg/day; assay type: ADME, organism-based; conditions: 648 h; procedure, shortened: as §1
Mus musculus [25] = assay: In vivo study of control in mice was determined by no. of dead mice after 10 days post infection at the dose of 0 mg/kg/day; assay type: ADME, organism-based; conditions: 240 h; procedure, shortened: as §1
Mus musculus [26] = assay: In vivo study of Plasmodium berghei in mice (Mus musculus) was determined by number of dead mice (Mus musculus) after 20 days post infection at the dose of 32 mg/kg/day; assay type: ADME, organism-based; conditions: 480 h; procedure, shortened: as §1
Mus musculus [27] = assay: In vivo study of Plasmodium berghei in mice (Mus musculus) was determined by number of dead mice (Mus musculus) after 17 days post infection at the dose of 128 mg/kg/day; assay type: ADME, organism-based; conditions: 408 h; procedure, shortened: as §1
Mus musculus [28] = assay: In vivo study of Plasmodium berghei in mice (Mus musculus) was determined by number of dead mice (Mus musculus) after 16 days post infection at the dose of 8 mg/kg/day; assay type: ADME, organism-based; conditions: 384 h; procedure, shortened: as §1
Mus musculus [29] = assay: In vivo study of Plasmodium berghei in mice (Mus musculus) was determined by number of dead mice (Mus musculus) after 18 days post infection at the dose of 32 mg/kg/day; assay type: ADME, organism-based; conditions: 432 h; procedure, shortened: as §1
Mus musculus [30] = assay: In vivo study of control in mice was determined by no. of dead mice after 7 days post infection at the dose of 0 mg/kg/day; assay type: ADME, organism-based; conditions: 168 h; procedure, shortened: as §1
Mus musculus [31] = assay: In vivo study of Plasmodium berghei in mice (Mus musculus) was determined by number of dead mice (Mus musculus) after 19 days post infection at the dose of 32 mg/kg/day; assay type: ADME, organism-based; conditions: 456 h; procedure, shortened: as §1
Mus musculus [32] = assay: In vivo study of Plasmodium berghei in mice (Mus musculus) was determined by number of dead mice (Mus musculus) after 13 days post infection at the dose of 8 mg/kg/day; assay type: ADME, organism-based; conditions: 312 h; procedure, shortened: as §1
Mus musculus [33] = assay: In vivo study of control in mice was determined by no. of dead mice after 9 days post infection at the dose of 0 mg/kg/day; assay type: ADME, organism-based; conditions: 216 h; procedure, shortened: as §1
Mus musculus [34] = assay: Number of mice alive 60 days after infection at the dose of 128 mg/kg/day among the 7 mice tested; assay type: functional; procedure, shortened: as §1
Mus musculus [35] = assay: In vivo study of control in mice was determined by no. of dead mice after 8 days post infection at the dose of 0 mg/kg/day; assay type: ADME, organism-based; conditions: 192 h; procedure, shortened: as §1
Mus musculus [36] = assay: In vivo study of Plasmodium berghei in mice (Mus musculus) was determined by number of dead mice (Mus musculus) after 12 days post infection at the dose of 32 mg/kg/day; assay type: ADME, organism-based; conditions: 288 h; procedure, shortened: as §1

C[C@@H]1CCC2[C@@H](C)C(=O)N(CC=O)[C@@H]3O[C@@]4(C)CC[C@@H]1[C@@]23OO4 (some centres not stated)
No. of dead mice (Mus musculus [1]): 1
No. of mice alive (Mus musculus [2]): 0
No. of dead mice (Mus musculus [3]): 1
No. of dead mice (Mus musculus [4]): 1
No. of mice alive (Mus musculus [5]): 5
Relative activity (Plasmodium falciparum): 26
No. of dead mice (Mus musculus [6]): 1
No. of dead mice (Mus musculus [7]): 1
No. of mice alive (Mus musculus [8]): 5

CCOC1O[C@@H]2O[C@@]3(C)CC[C@H]4[C@H](C)CCC([C@H]1C)[C@@]24OO3 (some centres not stated)
No. of dead mice (Mus musculus [9]): 1
No. of dead mice (Mus musculus [10]): 1
No. of dead mice (Mus musculus [11]): 2
No. of dead mice (Mus musculus [12]): 1
No. of dead mice (Mus musculus [13]): 1
No. of mice alive (Mus musculus [14]): 7
No. of mice alive (Mus musculus [15]): 7
No. of dead mice (Mus musculus [16]): 1
No. of mice alive (Mus musculus [17]): 6
No. of mice alive (Mus musculus [18]): 0
No. of dead mice (Mus musculus [19]): 1

C[C@@H]1CCC2[C@@H](C)C(=O)N(C)[C@@H]3O[C@@]4(C)CC[C@@H]1[C@@]23OO4 (some centres not stated)
Relative activity (Plasmodium falciparum): 2.6

C=CCN1C(=O)[C@H](C)C2CC[C@@H](C)[C@@H]3CC[C@@]4(C)OO[C@@]23[C@H]1O4 (some centres not stated)
Relative activity (Plasmodium falciparum): 0.8

C[C@@H]1CCC2[C@@H](C)C(=O)N(Cc3ccco3)[C@@H]3O[C@@]4(C)CC[C@@H]1[C@@]23OO4 (some centres not stated)
Relative activity (Plasmodium falciparum): 1

C[C@@H]1CCC2[C@@H](C)C(=O)N[C@@H]3O[C@@]4(C)CC[C@@H]1[C@@]23OO4 (some centres not stated)
Relative activity (Plasmodium falciparum): 1

C[C@@H]1CCC2[C@@H](C)C(=O)N(Cc3ccccn3)[C@@H]3O[C@@]4(C)CC[C@@H]1[C@@]23OO4 (some centres not stated)
Relative activity (Plasmodium falciparum): 22

CO[C@@]1(C)CC[C@@H]2C3C(CC[C@H]2C)[C@@H](C)C(=O)N(CC(C)(C)C)[C@@H]3O1 (some centres not stated)
Relative activity (Plasmodium falciparum): 0.001

C[C@@H]1CCC2[C@@H](C)C(=O)N(CC(C)(C)C)[C@@H]3O[C@@]4(C)CC[C@@H]1[C@@]23OO4 (some centres not stated)
Relative activity (Plasmodium falciparum): 9

CO[C@@]1(C)CC[C@@H]2C3C(CC[C@H]2C)[C@@H](C)C(=O)N[C@@H]3O1 (some centres not stated)
Relative activity (Plasmodium falciparum): 0.01

C[C@@H]1CCC2[C@@H](C)C(=O)N(Cc3cccs3)[C@@H]3O[C@@]4(C)CC[C@@H]1[C@@]23OO4 (some centres not stated)
Relative activity (Plasmodium falciparum): 1.1

CO[C@@]1(C)CC[C@@H]2C3C(CC[C@H]2C)[C@@H](C)C(=O)N(Cc2ccccn2)[C@@H]3O1 (some centres not stated)
Relative activity (Plasmodium falciparum): 0.008

C[C@@H]1CC[C@H]2[C@@H](C)C(=O)O[C@@H]3O[C@@]4(C)CC[C@@H]1[C@]32OO4 [ARTEMISININ]
No. of mice alive (Mus musculus [20]): 2
No. of mice alive (Mus musculus [21]): 0
No. of mice alive (Mus musculus [22]): 0
No. of dead mice (Mus musculus [23]): 2
No. of dead mice (Mus musculus [24]): 1
No. of dead mice (Mus musculus [25]): 1
No. of dead mice (Mus musculus [26]): 1
No. of dead mice (Mus musculus [27]): 1
No. of dead mice (Mus musculus [28]): 2
No. of dead mice (Mus musculus [29]): 1
No. of dead mice (Mus musculus [30]): 3
No. of dead mice (Mus musculus [31]): 1
No. of dead mice (Mus musculus [32]): 1
No. of dead mice (Mus musculus [33]): 1
No. of mice alive (Mus musculus [34]): 6
No. of dead mice (Mus musculus [35]): 2
No. of dead mice (Mus musculus [36]): 1
